High-throughput results as filed in PubChem BioAssay.
Shown are actives, neighbours in structure and some others; about 3.7% of the full set was active somewhere.
KCNQ1 act: potentiators or activators of human KCNQ1 potassium channel | P51787 | CHO-K1 KCNQ1, thallium flux FluxOR fluorescence; active compounds read high | B-score at 10 µM | 310,000 tested, 0.35% active | AID 2648;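 active means fluorescence ratio B-score, a plate-corrected score, at least three library SD, with initial intensity B-score within 5 SD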
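assay system = KCNQ1-transfected CHO-K1 cells | medium = assay buffer with matched DMSO | probe or stimulus = depolarizing K+/Tl+ stimulus, K2SO4 and Tl2SO4 each 12.5 mM in 5x stock | dosing = single dose | incubation = dye 90 min, compound 20 min, room temperature | detection = kinetic FluxOR fluorescence, 10 s baseline plus 110 s post-stimulus | evaluation = ratio B score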
hERG rescue: shields human hERG channel from block by proarrhythmic agents; CHO-hERG, FluxOR thallium flux, dofetilide IC70 present; activation (rescue from dofetilide block), less the hit threshold, % at 10 µM; Q12809; AID 1511; 310,000 tested, 0.51% active;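 active means activation above the mean of controls blocked by dofetilide plus 5 SD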;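 further: thallium influx through hERG after potassium depolarization seen as dye fluorescence rise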
Kir21 inh: inhibitors of mouse Kir2.1 inward-rectifier potassium channel; AID 1672; 310,000 tested, 0.85% active; HEK293-Kir2.1, FluxOR thallium flux fluorescence; active compounds read low; B-score at 10 µM;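 active means fluorescence ratio B-score at or below minus 3 SD of library scores, with starting-brightness B-score within 2 SD, cut at about -4.2 in these data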;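 further: channel flux triggered by added potassium and thallium sulfate stimulus; B-score of peak minus minimum fluorescence over baseline after thallium stimulus; more negative B-score means stronger Kir2.1 block with less thallium influx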
Target sequence (P35561 whole entry, looked up): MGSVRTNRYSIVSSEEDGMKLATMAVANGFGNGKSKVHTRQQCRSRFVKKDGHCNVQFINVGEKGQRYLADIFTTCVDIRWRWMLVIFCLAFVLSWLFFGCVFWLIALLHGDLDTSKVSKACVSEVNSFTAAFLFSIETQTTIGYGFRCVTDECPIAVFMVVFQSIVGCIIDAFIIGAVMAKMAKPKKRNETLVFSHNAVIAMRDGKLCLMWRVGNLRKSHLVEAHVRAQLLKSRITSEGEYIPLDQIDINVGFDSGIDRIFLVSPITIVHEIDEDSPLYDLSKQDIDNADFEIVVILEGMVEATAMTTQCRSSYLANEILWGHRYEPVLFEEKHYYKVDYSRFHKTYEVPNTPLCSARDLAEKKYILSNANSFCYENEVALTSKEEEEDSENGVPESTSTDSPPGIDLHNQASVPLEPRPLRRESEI
KCNK9 block: inhibitors of human KCNK9 two-pore domain potassium channel. Q9NPC2. HEK293 KCNK9, FluxOR thallium flux fluorescence; active compounds read low. 310,000 tested, 1.2% active. B-score at 10 µM;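 active means ratio B-score over 3 SD below the library mean, with starting fluorescence within 5 SD of its mean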;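 further: negative B-score means less thallium flux so channel inhibition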
KCNK3 inh: human KCNK3 channel inhibition, primary screen; 340,000 tested, 0.84% active; B-score at 10 µM; O14649; AID 602410; CHO-KCNK3 thallium flux, FluxOR fluorescence; active compounds read low;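 active means B-score under library mean minus 4 SD, starting fluorescence ratio at most library mean plus 5 SD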;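 further: more negative B-score means stronger inhibition of thallium flux through KCNK3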
KCNQ1 inh: human KCNQ1 channel inhibition | P51787 | CHO-K1 KCNQ1, FluxOR thallium flux fluorescence; active compounds read high | B-score at 10 µM | 310,000 tested, 1.3% active | AID 2642;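 active means compounds whose thallium flux B-score, printed positive for inhibition, exceeds three library SD while starting fluorescence stays within three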;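 further: channel opened by potassium depolarization with thallium stimulus after 20 min compound exposure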
Numbers without * were called inactive; i = inactive; nt = no result shown.

SMILES	KCNQ1 act	hERG rescue	Kir21 inh	KCNK9 block	KCNK3 inh	KCNQ1 inh
CCOc1ccccc1N1CCN(Cc2cccc(OC)c2OC)CC1	i	-16	-0.7	i	i	6*
O=C(COC(=O)COc1ccc(Cl)cc1)NC1CCCCCC1	nt	nt	nt	nt	i	nt
CC(C)(C)OC(=O)NCCCCCc1nnc(SCc2cccc(F)c2)o1	i	-10	-1.3	i	i	i
N#Cc1nc(Cc2cccc3ccccc23)oc1NCCCN1CCOCC1	i	-1	-6*	i	i	i
Cc1ccc(C)c(S(=O)(=O)NC(C)C(=O)NCc2ccccn2)c1 (stereo unspecified)	i	-4	-1.7	i	i	i
Cc1cc(NC(=O)CSc2nnc(C)n2C)no1	i	-7	0.76	i	i	i
Cc1cccc(OCc2cc(-c3ccccc3)no2)c1C	i	-9	1.8	i	i	i
Cc1cnc(C(=O)OC(C(=O)c2ccccc2)c2ccccc2)cn1 (stereo unspecified)	nt	nt	nt	nt	i	nt
Cc1cccc(C)c1NC(=S)NC(=O)c1ccc(Br)o1	27*	25*	1.7	i	i	i
CCC(CCC(=O)Nc1ccc(S(N)(=O)=O)cc1)C(=O)O (stereo unspecified)	i	5.1*	-0.89	i	i	i
CC(=O)/C(=C/c1ccccc1)C(=O)Nc1ccccc1C	i	-11	-5.5*	i	i	i
CC#CC[N+](C)(C)CCCCCCCCCCCC	i	-23	-5*	i	i	6*
CCC(C(=O)OCC(=O)Nc1c(Cl)cccc1Cl)c1ccccc1 (stereo unspecified)	i	-6	-6.9*	i	i	i
O=C(Nc1ccccn1)c1ccc(Cl)c(S(=O)(=O)N2CCOCC2)c1	i	4	0.23	i	i	i
CCN(Cc1ccc(OC)c(F)c1)C(=O)CCl	i	-14	0.17	i	i	i
CCCCCO	nt	nt	nt	nt	i	nt
COc1cccc(OCCNCc2ccccc2)c1	i	-1	-0.91	i	i	i
COc1ccc(CNCCc2ccccc2)cc1OCC(N)=O	i	-6	0.8	i	i	i
CC(=O)Nc1cccc(C(=O)/C=C/c2ccc(Br)cc2)c1	i	-17	-6*	i	i	i
NC(N)=N/N=C/c1ccc(Cl)c(Cl)c1	i	-4	-5*	i	i	i
CCC(NC(=O)Nc1nnc(C(F)(F)F)s1)(C(F)(F)F)C(F)(F)F	i	-50	-4.5*	i	i	i
COc1cc(/C=N/NC(=O)c2ccncc2)ccc1OCc1cnc(Cl)s1	i	-5	-1	i	i	i
CC(=O)OCC(=O)[C@@]1(OC(C)=O)[C@@H](C)C[C@H]2[C@@H]3C[C@H](F)C4=CC(=O)C=C[C@]4(C)[C@@]3(F)[C@@H](O)C[C@@]21C	29*	-11	-0.94	i	i	i
COc1ccccc1N1C(=O)c2cccc3cccc(c23)C1=O	i	-4	0.01	i	i	i
O=C(Nc1ccccc1)Nc1sccc1-c1nc2ccccc2s1	i	-10	-0.16	i	i	i
SMILES	KCNQ1 act	hERG rescue	Kir21 inh	KCNK9 block	KCNK3 inh	KCNQ1 inh
Cc1cccc(CSc2nnc(CCNC(=O)OC(C)(C)C)o2)c1	i	-10	-6.8*	i	i	i
O=C(COC(=O)c1ccc([N+](=O)[O-])o1)Nc1cccc2ccccc12	i	-14	-2.6	i	i	i
O=C(CN1CCCCCC1)Nc1ccc(Oc2ccccc2)cc1	19*	18*	-2	i	i	i
Cc1ccc(S(=O)(=O)Nc2ccccc2C(N)=O)cc1	i	-11	0.4	i	i	i
Fc1ccccc1C1CC(c2ccco2)=Nc2ccccc2S1 (stereo unspecified)	i	-12	-0.49	-6.9*	i	i
N#CC1=C(N)NC(SCC(=O)c2ccc(Cl)cc2)=C(C#N)C12CCCC2	i	-27	-1.6	i	i	7*
